Laboratory results reported in ChEMBL document CHEMBL5260806, “Hydrogen peroxide activated quinone methide precursors with enhanced DNA cross-linking capability and cytotoxicity towards cancer cells” (Eur J Med Chem, 2017).
Activity calls are given as the source filed them.

What was measured:
SF-268 = assay: Anticancer activity against human SF-268 cells assessed as cell growth inhibition at 10 uM incubated for 48 hrs by sulforhodamine B assay; assay type: functional; settings: read-out: GI
How it was run: (§1)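 NCI DTP 60-cell-line screen run at National Cancer Institute. Cells grown in RPMI 1640 with 5% fetal bovine serum and 2 mM L-glutamine, seeded at 5,000–40,000 cells/well depending on doubling time. Single-dose screen at 10 µM gives growth percentage; dose-response series gives GI50.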

DNA [1] = assay: Induction of [32P]-labeled 49-mer oligonucleotide duplex DNA 25 (unknown origin) interstrand cross-linking at 2 mM for 24 hrs without H2O2 by PAGE; assay type: functional
HOP-62 = assay: Anticancer activity against human HOP-62 cells assessed as cell growth inhibition incubated for 48 hrs by sulforhodamine B assay; assay type: functional
How it was run: (§2)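 NCI-60 screen: cell lines grown in RPMI 1640 with 5% FBS and 2 mM L-glutamine, plated in 96-well plates at 5,000–40,000 cells/well depending on doubling time. Each line has one single-dose arm at 10 µM and one dose-response arm giving GI50.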

CAKI-1 [2] = assay: Anticancer activity against human CAKI-1 cells assessed as cell growth inhibition incubated for 48 hrs by sulforhodamine B assay; assay type: functional; how it was run: as §2
UO-31 = assay: Anticancer activity against human UO-31 cells assessed as cell growth inhibition at 10 uM incubated for 48 hrs by sulforhodamine B assay; assay type: functional; settings: read-out: GI
LOX IMVI = assay: Anticancer activity against human LOX IMVI cells assessed as cell growth inhibition incubated for 48 hrs by sulforhodamine B assay; assay type: functional; how it was run: as §2
U-251 = assay: Anticancer activity against human U-251 cells assessed as cell growth inhibition at 10 uM incubated for 48 hrs by sulforhodamine B assay; assay type: functional; settings: read-out: GI
HOP-92 [3] = assay: Anticancer activity against human HOP-92 cells assessed as cell growth inhibition incubated for 48 hrs by sulforhodamine B assay; assay type: functional; how it was run: as §2
HOP-92 [4] = assay: Anticancer activity against human HOP-92 cells assessed as cell growth inhibition at 10 uM incubated for 48 hrs by sulforhodamine B assay; assay type: functional; settings: read-out: GI; how it was run: as §2
Hs-578T = assay: Anticancer activity against human Hs-578T cells assessed as cell growth inhibition at 10 uM incubated for 48 hrs by sulforhodamine B assay; assay type: functional; settings: read-out: GI; how it was run: as §2
786-0 = assay: Anticancer activity against human 786-0 cells assessed inhibition of cell growth after 48 hrs by CellTiter-Glo luminescent assay; assay type: functional, cell-based; settings: 786-0, 48 h
How it was run: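 Renal lines grown in RPMI 1640 with 5% FBS and 2 mM L-glutamine, plated at 5,000–10,000 cells/well in 384-well plates and held 2–3 h at 37 °C, 5% CO2. Compounds were made as 20 mM DMSO stocks, given as ten 2-fold serial dilutions diluted 1:100 into cells, and incubated 48 h. Read-out was CellTiter-Glo luminescence after 10 min at room temperature.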

A498 [5] = assay: Anticancer activity against human A498 cells assessed as cell growth inhibition incubated for 48 hrs by sulforhodamine B assay; assay type: functional; how it was run: as §2
[6] = Toxicity in healthy human lymphocytes assessed as reduction in cell viability at 10 uM after 24 hrs by Annexin/PI staining based fluorescence assay; settings: lymphocyte
How it was run: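 Normal donor lymphocytes (n=2) isolated from peripheral blood by Ficoll-hypaque, in RPMI with 10% autologous plasma. Exposed to 10 µM for 24 h; % viable cells by annexin/PI binding.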

SK-OV-3 = assay: Anticancer activity against human SK-OV-3 cells assessed as cell growth inhibition at 10 uM incubated for 48 hrs by sulforhodamine B assay; assay type: functional; settings: read-out: GI; how it was run: as §1
A498 [7] = assay: Anticancer activity against human A498 cells assessed as cell growth inhibition at 10 uM incubated for 48 hrs by sulforhodamine B assay; assay type: functional; settings: read-out: GI; how it was run: as §2
CAKI-1 [8] = assay: Anticancer activity against human CAKI-1 cells assessed as cell growth inhibition at 10 uM incubated for 48 hrs by sulforhodamine B assay; assay type: functional; settings: read-out: GI; how it was run: as §2
NCI-H226 = assay: Anticancer activity against human NCI-H226 cells assessed as cell growth inhibition at 10 uM incubated for 48 hrs by sulforhodamine B assay; assay type: functional; settings: read-out: GI; how it was run: as §1
PC-3 = assay: Anticancer activity against human PC-3 cells assessed as cell growth inhibition incubated for 48 hrs by sulforhodamine B assay; assay type: functional; how it was run: as §1
OVCAR-8 [9] = assay: Anticancer activity against human OVCAR-8 cells assessed as cell growth inhibition incubated for 48 hrs by sulforhodamine B assay; assay type: functional; how it was run: as §1
MOLT-4 = assay: Anticancer activity against human MOLT-4 cells assessed as cell growth inhibition at 10 uM incubated for 48 hrs by sulforhodamine B assay; assay type: functional; settings: read-out: GI; how it was run: as §1
CLL cell [10] = assay: Induction of DNA damage in chronic lymphocytic leukemia patient lymphocytes assessed as gamma-H2Ax phosphorylation at Ser139 residue at 10 uM after 24 hrs by FITC-staining based flow cytometry; assay type: functional; settings: Homo sapiens
How it was run: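 Patient CLL lymphocytes, Ficoll-hypaque isolated, in RPMI with 10% autologous plasma, untreated or exposed to 10 µM for 24 h. Cells washed in PBS, fixed in ice-cold 70% ethanol and held at −20 °C. Then permeabilised, stained with FITC anti-H2AX Ser139 antibody and read by flow cytometry.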

OVCAR-4 = assay: Anticancer activity against human OVCAR-4 cells assessed as cell growth inhibition at 10 uM incubated for 48 hrs by sulforhodamine B assay; assay type: functional; settings: read-out: GI; how it was run: as §1
HT-29 = assay: Anticancer activity against human HT-29 cells assessed as cell growth inhibition incubated for 48 hrs by sulforhodamine B assay; assay type: functional; how it was run: as §2
SK-MEL-5 = assay: Anticancer activity against human SK-MEL-5 cells assessed as cell growth inhibition at 10 uM incubated for 48 hrs by sulforhodamine B assay; assay type: functional; settings: read-out: GI; how it was run: as §1
NCI/ADR-RES = assay: Anticancer activity against human NCI/ADR-RES cells assessed as cell growth inhibition incubated for 48 hrs by sulforhodamine B assay; assay type: functional; how it was run: as §1
CLL cell [11] = assay: Induction of DNA damage in chronic lymphocytic leukemia patient lymphocytes assessed as apoptosis rate at 10 uM after 24 hrs by annexin/PI staining based flow cytometry; assay type: functional; settings: Homo sapiens
HCT-15 = assay: Anticancer activity against human HCT-15 cells assessed as cell growth inhibition at 10 uM incubated for 48 hrs by sulforhodamine B assay; assay type: functional; settings: read-out: GI; how it was run: as §2
COLO 205 = assay: Anticancer activity against human COLO 205 cells assessed as cell growth inhibition incubated for 48 hrs by sulforhodamine B assay; assay type: functional; how it was run: as §2
MDA-MB-435 = assay: Anticancer activity against human MDA-MB-435 cells assessed as cell growth inhibition at 10 uM incubated for 48 hrs by sulforhodamine B assay; assay type: functional; settings: read-out: GI; how it was run: as §1
DNA [12] = assay: Potentiation of H2O2 induced [32P]-labeled 49-mer oligonucleotide duplex DNA 25 (unknown origin) interstrand cross-linking at pH 8 in phosphate buffer solution assessed as rate constant and measured for 24 hrs by PAGE analysis; assay type: functional
DNA [13] = assay: Induction of [32P]-labeled 49-mer oligonucleotide duplex DNA 25 (unknown origin) interstrand cross-linking at 2 mM for 48 hrs in presence of 2mM H2O2 by PAGE; assay type: functional
ACHN = assay: Anticancer activity against human ACHN cells assessed as cell growth inhibition at 10 uM incubated for 48 hrs by sulforhodamine B assay; assay type: functional; settings: read-out: GI; how it was run: as §2
UACC-62 = assay: Anticancer activity against human UACC-62 cells assessed as cell growth inhibition incubated for 48 hrs by sulforhodamine B assay; assay type: functional
OVCAR-8 [14] = assay: Anticancer activity against human OVCAR-8 cells assessed as cell growth inhibition at 10 uM incubated for 48 hrs by sulforhodamine B assay; assay type: functional; settings: read-out: GI; how it was run: as §1
SR = assay: Anticancer activity against human SR cells assessed as cell growth inhibition incubated for 48 hrs by sulforhodamine B assay; assay type: functional

COc1cc(CBr)c(B2OC(C)(C)C(C)(C)O2)c(CBr)c1
0.000237 s⁻¹: Ka (DNA [12])
active: Activity (CLL cell [10]) | Activity (CLL cell [11])
0%: Activity (DNA [1])
2 µM: GI50 (HOP-62) | GI50 (CAKI-1 [2]) | GI50 (LOX IMVI) | GI50 (HOP-92 [3]) | GI50 (A498 [5]) | GI50 (PC-3) | GI50 (OVCAR-8 [9]) | GI50 (HT-29) | GI50 (NCI/ADR-RES) | GI50 (COLO 205) | GI50 (UACC-62) | GI50 (SR)
Non-Toxic: Activity [6]
36%: Activity (DNA [13])
< 50%: inhibition of growth at 10 µM (SF-268) | inhibition of growth at 10 µM (UO-31) | inhibition of growth at 10 µM (U-251) | inhibition of growth at 10 µM (HOP-92 [4]) | inhibition of growth at 10 µM (Hs-578T) | inhibition of growth at 10 µM (SK-OV-3) | inhibition of growth at 10 µM (A498 [7]) | inhibition of growth at 10 µM (CAKI-1 [8]) | inhibition of growth at 10 µM (NCI-H226) | inhibition of growth at 10 µM (MOLT-4) | inhibition of growth at 10 µM (OVCAR-4) | inhibition of growth at 10 µM (SK-MEL-5) | inhibition of growth at 10 µM (HCT-15) | inhibition of growth at 10 µM (MDA-MB-435) | inhibition of growth at 10 µM (ACHN) | inhibition of growth at 10 µM (OVCAR-8 [14])
10.8 µM: IC50 (786-0)
